# Source: PubChem BioAssay
# Hep lipid drop = modulators of hepatic lipid droplet formation | AML12 mouse hepatocytes, oleate lipid droplets, BODIPY imaging | inhibition, % at 6.5 µM | actives 0.4% (n = 240,000) | AID 1656;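 active = lipid droplet intensity inhibited by at least 50%, with more than 500 cells counted; inconclusive = wells with under 300 cells, treated as cytotoxic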
#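 Assay system: AML12 hepatocytes (mouse); Probe or stimulus: oleic acid at 100 µM to induce lipid droplet formation; Dosing: compound at 6.5 µM only; Schedule: compound with oleate, overnight; Detection: fluorescence imaging, 20x objective, two fields per well; Measure: % inhibition of lipid droplet signal.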
# Redox H2O2 prof = compounds producing H2O2 with reducing agent – biochemical, NIH compound library profiling, artefact control for MLSCN library redox annotation, primary screen; DTT-dependent redox cycling H2O2, phenol red/HRP absorbance; 100% = 100 µM peroxide control, 0% = buffer; activation, % at 10 µM; actives 0.03% (n = 200,000); AID 878;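 active = activation of at least 50% relative to the plate's high and low controls in the primary single-dose screen; inactive = activation below 50%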;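 note: compound incubated with DTT at 0.8 mM final as the reducing agent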
# MPTP block = blocks calcium-induced mitochondrial swelling | AID 602449 | isolated mouse mitochondria, Ca2+ swelling absorbance, 30 min | inhibition, % at 10 µM | actives 1.4% (n = 360,000);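 active = inhibition of 50% or more, scaled per plate between neutral and stimulator controls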;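 note: 0% = DMSO wells given calcium and 100% = 1 mM EGTA wells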
# T cruzi inh = blocks replication of Trypanosoma cruzi | T. cruzi beta-gal in NIH3T3, luminescence, 90 h | inhibition, % (test concentration not listed) | AID 1885 | actives 1.4% (n = 300,000);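 active = mean inhibition across valid replicates above about 55%, limit read from the data; inconclusive = mean below that limit but half or more replicates reach it; inactive = mean below it, under half of replicates reach it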;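 note: signal also drops with host cell toxicity which is not excluded here; 0% = plate median of DMSO wells and 100% = zero luminescence signal; higher percent means less beta-gal luminescence so fewer parasites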
#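 System – NIH/3T3 host cells with β-galactosidase reporter T. cruzi · Doses – single 50 nL compound addition per well in DMSO · Reagent – 5000 T. cruzi trypomastigotes/well · Medium – Low-serum DMEM with 2% FBS · Timing – ≥90 h infection period, 3 h prior cell attachment · Evaluation – parasite load inhibition, % · Technique – GalScreen luminescence, 60 min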
# L major viab = Leishmania major promastigote growth inhibition | Leishmania major promastigotes, resazurin fluorescence viability | inhibition, % at 10 µM | actives 9% (n = 200,000); in the data active = inhibition above about 50%;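 note: promastigotes grown with compound for 44 hours at 28 °C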
# * marks the source's active call; other numbers are inactive results; ? = inconclusive; / = no result given; ! = repeats disagree. The entries come from a sample that favours hits as a whole.
SMILES,Hep lipid drop,Redox H2O2 prof,MPTP block,T cruzi inh,L major viab
O=C(CSC(=S)N1CCCC1)N/N=C/c1c(O)[nH]c(=S)[nH]c1=O,/,/,-16,/,/
O=C(CN1CCCC1)Nc1c2c(nc3ccccc13)N(Cc1ccccc1)CC2,7,0,0,10,51*
O=C(O)c1cc(S(=O)(=O)Nc2ccc(N3CCCCC3)cc2)ccc1Cl,21,-1,-2,2,-9
O=C1CC(/C=C/c2ccncc2)=Nc2ccccc2N1,4,-2,-4,19,65*
O=C1CC(NS(=O)(=O)c2ccc([N+](=O)[O-])cc2)CN1c1cccc(F)c1 (stereo unspecified),/,/,-2,65*,/
Cn1c(N)c(C(=O)COC(=O)COc2ccc(Cl)cc2Cl)c(=O)n(C)c1=O,/,/,-1,/,/
COC(=O)C[C@H]1C=C[C@@H](C(C(=O)OC)C(=O)OC)CN1C(C)=O,/,/,-3,/,/
N#CC1=C(N)NC(SCc2ccc(Cl)cc2)=C(C#N)C12CCCCC2,-21,1,16,51,99*
O=C(c1ccc(OC2CCN(Cc3ccccn3)CC2)cc1)N1CCCCO1,9,13,1,1,67*
O=C(CSc1nnc(Nc2ccccc2)s1)NCC1CCCO1 (stereo unspecified),/,/,0,/,/
COC(=O)c1ccc(-n2c(C)cc(-c3csc(NC(=O)c4ccc(S(=O)(=O)N(C)C)cc4)n3)c2C)cc1,7,0,0,-3,57*
Cc1[nH]c2ccccc2c1/C=N/NC(=O)C1CC1(c1ccccc1)c1ccccc1 (stereo unspecified),35,0,5,33,99*
Cc1ccc(N(CC(=O)NC(C)c2ccccc2)S(=O)(=O)c2cccs2)cc1 (stereo unspecified),5,0,1,7,89*
CCOc1cc(S(=O)(=O)NCc2ccncc2)c(C)cc1C,4,0,-1,-17,14
COc1ccc(-c2nc3oc4cc(OC)ccc4c(=O)c3c(=O)n2Cc2ccco2)cc1,14,0,3,14,73*
CN1CCC(N(C)CC(=O)Nc2ccc3c(c2)OC(F)(F)O3)CC1,16,/,0,44,/
Cc1ccc(NC(=O)CSc2ccccn2)cc1S(=O)(=O)N1CCOCC1,0,0,-1,7,1
N#Cc1c(-c2ccccc2F)cc(-c2cccnc2)nc1N,13,0,-2,-6,71*
O=C(Nc1ccccc1)N1CC=C(c2ccc(F)cc2)CC1,0,6,0,23,85*
O=C(NNC(=O)C12CC3CC(CC(C3)C1)C2)c1cnccn1,-4,0,-1,-26,89*
Cc1ccc(N2C(=O)c3ccc(C(=O)N4CCN(Cc5ccccc5)CC4)cc3C2=O)cc1,5,/,0,-12,/
Cc1nn(C)cc1CN1CCC(CO)(CCOc2ccccc2)CC1,0,-2,-1,5,74*
Cc1cccc(C)c1OCC(=O)NCC1COc2ccccc2O1 (stereo unspecified),/,/,-2,/,/
Cc1[nH]c2c(Cl)cccc2c(=O)c1CN1CCCCCC1,18,/,0,57*,/
CCC(CC)c1nnc(NC(=O)c2ccc3ccccc3n2)s1,/,1,1,2,78*
SMILES,Hep lipid drop,Redox H2O2 prof,MPTP block,T cruzi inh,L major viab
Cn1cnc(S(=O)(=O)N2CCCCC2c2cc(C(=O)Nc3ccc(F)c(Cl)c3)no2)c1 (stereo unspecified),/,/,1,/,/
Cc1nc2cc(NC(=O)Nc3nccs3)ccc2n1C,-2,1,0,-14,5
Cc1nn(C(=O)c2cccnc2)c(C)c1Sc1ccccc1,-14,0,2,-25,-6
COc1ccc(C(=O)CC(=O)C(=O)NCCc2cccc(C)c2)cc1,3,0,-2,1,64*
CC1CCCN(CCCNC(=O)c2ccc(CS(=O)(=O)Cc3cccc(Cl)c3)o2)C1 (stereo unspecified),6,/,2,7,/
C#CC(=O)N(c1ccc(OC)cc1OC)C(C(=O)NC1CCCC1)c1cccs1 (stereo unspecified),123*,7,-1,16,94*
COCC(C)n1c(SCC(=O)N2CCc3ccccc3C2)nc2ccccc2c1=O (stereo unspecified),-18,0,-6,12,91*
Cc1c(C(=O)N2CCC(C)(C(=O)NS(=O)(=O)C3CC3)C2)oc2ccccc12 (stereo unspecified),/,/,1,/,/
CC(C)(C)N(Cc1ccccc1)C(=O)CSc1nnc(CNc2ccc(F)cc2)o1,-2,0,-1,39,100*
CN(CC(=O)Nc1ccccc1Cl)C(=O)CCc1nc2ccccc2c(=O)[nH]1,/,/,0,-4,/
CC1CC(C)(C)NC(=S)N1CCCC(=O)Nc1ccccc1F (stereo unspecified),12,-1,1,-11,-1
CC(=O)c1cccc(NC(=O)CNC(=O)Cc2ccccc2)c1,-6,/,-1,-12,/
CCc1cc(=O)oc2cc(OC(C)=O)cc(OC(C)=O)c12,1,2,2,-9,56*
COc1cccc(CN2CCN(Cc3ccon3)CC2CCO)c1 (stereo unspecified),-19,-1,1,1,-4
COc1ccc(S(=O)(=O)N2CCN=C2SCc2cccc(C)c2)cc1,-12,/,6,18,/
Cc1nnc(NC(=O)Nc2cccc(Cl)c2)s1,15,4,1,-5,4
Cc1cc(-c2n[nH]c(=S)n2/N=C/c2cccc([N+](=O)[O-])c2)n[nH]1,-12,0,-1,-16,51*
COc1ccc(C(=O)N2CCC(N3CCN(c4ccccc4)CC3)CC2)cc1,7,1,0,5,91*
CNC(=O)Cn1c(C)cc(=O)c2cccc(C)c21,2,/,-1,2,/
COc1cccc(CNCc2cc(OC)cc(OC)c2)c1,-3,/,0,-14,/
Cc1c(-c2cccc(Cl)c2)nc2ccccc2c1C(=O)OCC(=O)Nc1ccc2c(c1)OCO2,5,2,9,55*,58*
CCCCCCn1cc(CN2CC(N3CCN(Cc4ccccc4F)CC3)CS2(=O)=O)nn1 (stereo unspecified),/,/,-1,/,/
Cc1cccc(NC(=O)Nc2ccc(S(N)(=O)=O)cc2)c1,16,/,-1,-15,/
Cc1cc(C(=O)c2ccc(Cl)cc2)c(NC(=O)CCl)s1,-13,0,0,15,28
